Data reported in ChEMBL document CHEMBL1146361, “Studies on acyclic pyrimidines as inhibitors of mycobacteria” (Bioorg Med Chem, 2007).
Activity calls are given as the source filed them. The calls are words filed in the database; no cut-off is given here.

Tests used:
[1] = tested on: Mycobacterium tuberculosis; assay: Antimycobacterial activity against Mycobacterium tuberculosis H37Ra by MABA; format: functional; set-up: concentration or dose not given beside the values
Procedure, shortened: (§1)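 Compounds in DMSO (100× highest final concentration), diluted in 7H9GC; tested at 100, 50, 10 and 1 µg/mL in triplicate, three experiments. Frozen inoculum diluted in 7H9GC. Read visually and spectrophotometrically. […], mean given. Visual MIC = lowest concentration preventing blue-to-pink change.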

Mycobacterium avium [2] = assay: Antimycobacterial activity against Mycobacterium avium ATCC 25291; format: functional; set-up: concentration or dose not given beside the values; procedure, shortened: as §1
Staphylococcus aureus = assay: Antibacterial activity against Staphylococcus aureus up to 100 ug/ml after 16 to 20 hrs by broth microdilution method; format: functional, organism-based
[3] = tested on: Staphylococcus epidermidis; assay: Antibacterial activity against Staphylococcus epidermidis up to 100 ug/ml after 16 to 20 hrs by broth microdilution method; format: functional, organism-based
Enterococcus faecalis = assay: Antibacterial activity against Enterococcus faecalis up to 100 ug/ml after 16 to 20 hrs by broth microdilution method; format: functional, organism-based
Bacillus subtilis = assay: Antibacterial activity against Bacillus subtilis up to 100 ug/ml after 16 to 20 hrs by broth microdilution method; format: functional, organism-based
Streptococcus pneumoniae = assay: Antibacterial activity against Streptococcus pneumoniae up to 100 ug/ml after 16 to 20 hrs by broth microdilution method; format: functional, organism-based
Salmonella typhimurium = assay: Antibacterial activity against Salmonella Typhimurium up to 100 ug/ml after 16 to 20 hrs by broth microdilution method; format: functional, organism-based; settings: Salmonella enterica subsp. enterica serovar Typhimurium
Escherichia coli = assay: Antibacterial activity against Escherichia coli up to 100 ug/ml after 16 to 20 hrs by broth microdilution method; format: functional, organism-based
Proteus vulgaris = assay: Antibacterial activity against Proteus vulgaris up to 100 ug/ml after 16 to 20 hrs by broth microdilution method; format: functional, organism-based
Pseudomonas aeruginosa = assay: Antibacterial activity against Pseudomonas aeruginosa up to 100 ug/ml after 16 to 20 hrs by broth microdilution method; format: functional, organism-based
[4] = tested on: Mycobacterium tuberculosis; assay: Antimycobacterial activity against Mycobacterium tuberculosis H37Ra at 100 ug/mL after 24 to 48 hrs by MABA; format: functional; procedure, shortened: as §1
[5] = tested on: Mycobacterium tuberculosis; assay: Antimycobacterial activity against Mycobacterium tuberculosis H37Ra at 50 ug/mL after 24 to 48 hrs by MABA; format: functional; procedure, shortened: as §1
[6] = tested on: Mycobacterium tuberculosis; assay: Antimycobacterial activity against Mycobacterium tuberculosis H37Ra at 10 ug/mL after 24 to 48 hrs by MABA; format: functional; procedure, shortened: as §1
Mycobacterium avium [7] = assay: Antimycobacterial activity against Mycobacterium avium ATCC 25291 at 100 ug/mL after 24 to 48 hrs by MABA; format: functional; procedure, shortened: as §1
Mycobacterium avium [8] = assay: Antimycobacterial activity against Mycobacterium avium ATCC 25291 at 50 ug/mL after 24 to 48 hrs by MABA; format: functional; procedure, shortened: as §1
HepG2 = assay: Toxicity against HepG2 cells; format: functional, cell-based; settings: Homo sapiens

SMILES | Inhibition [1] | Inhibition (Mycobacterium avium [2]) | Activity (Staphylococcus aureus) | Activity [3] | Activity (Enterococcus faecalis) | Activity (Bacillus subtilis) | Activity (Streptococcus pneumoniae) | Activity (Salmonella typhimurium) | Activity (Escherichia coli) | Activity (Proteus vulgaris) | Activity (Pseudomonas aeruginosa) | inhibition at 100 µg/mL [4] | inhibition at 50 µg/mL [5] | inhibition at 10 µg/mL [6] | inhibition at 100 µg/mL (Mycobacterium avium [7]) | inhibition at 50 µg/mL (Mycobacterium avium [8]) | Activity (HepG2)
C=C(N=[N+]=[N-])c1cn(COC(CO)CO)c(=O)[nH]c1=O | 0% | 0% | inactive | inactive | inactive | inactive | inactive | inactive | inactive | inactive | inactive |  |  |  |  |  | 
C=Cc1cn(COCCO)c(=O)[nH]c1=O | 0% | 0% | inactive | inactive | inactive | inactive | inactive | inactive | inactive | inactive | inactive |  |  |  |  |  | 
CCCCCCCCCCC#Cc1cn(COCCO)c(=O)n(C#CCCCCCCCCCC)c1=O | 0% | 0% | inactive | inactive | inactive | inactive | inactive | inactive | inactive | inactive | inactive |  |  |  |  |  | 
CCCCCC#Cc1cn(COCCO)c(=O)[nH]c1=O | 0% | 0% | inactive | inactive | inactive | inactive | inactive | inactive | inactive | inactive | inactive |  |  |  |  |  | 
[N-]=[N+]=NC(CBr)c1cn(COC(CO)CO)c(=O)[nH]c1=O (configuration not stated) | 0% | 0% | inactive | inactive | inactive | inactive | inactive | inactive | inactive | inactive | inactive |  |  |  |  |  | 
Cc1cn(COCCO)c(=O)[nH]c1=O | 0% | 0% | inactive | inactive | inactive | inactive | inactive | inactive | inactive | inactive | inactive |  |  |  |  |  | 
CCc1cn(COCCO)c(=O)[nH]c1=O | 0% | 0% | inactive | inactive | inactive | inactive | inactive | inactive | inactive | inactive | inactive |  |  |  |  |  | 
O=c1[nH]c(=O)n(COCCO)cc1Cl | 0% | 0% | inactive | inactive | inactive | inactive | inactive | inactive | inactive | inactive | inactive |  |  |  |  |  | 
O=c1[nH]c(=O)n(COCCO)cc1Br | 0% | 0% | inactive | inactive | inactive | inactive | inactive | inactive | inactive | inactive | inactive |  |  |  |  |  | 
[N-]=[N+]=NC(CI)c1cn(COC(CO)CO)c(=O)[nH]c1=O (configuration not stated) | 0% | 0% | inactive | inactive | inactive | inactive | inactive | inactive | inactive | inactive | inactive |  |  |  |  |  | 
[N-]=[N+]=NC(CI)c1cn(COCCO)c(=O)[nH]c1=O (configuration not stated) |  |  | inactive | inactive | inactive | inactive | inactive | inactive | inactive | inactive | inactive | 100% | 100% | 50% | 50% | 50% | Not toxic
[N-]=[N+]=NC(CCl)c1cn(COC(CO)CO)c(=O)[nH]c1=O (configuration not stated) | 0% | 0% | inactive | inactive | inactive | inactive | inactive | inactive | inactive | inactive | inactive |  |  |  |  |  | 
O=c1[nH]c(=O)n(COCCO)cc1I | 0% | 0% | inactive | inactive | inactive | inactive | inactive | inactive | inactive | inactive | inactive |  |  |  |  |  | 
C=Cc1cn(COC(CO)CO)c(=O)[nH]c1=O | 0% | 0% | inactive | inactive | inactive | inactive | inactive | inactive | inactive | inactive | inactive |  |  |  |  |  | 
O=c1[nH]c(=O)n(COC(CO)CO)cc1I [IODACYCLUR] | 0% | 0% | inactive | inactive | inactive | inactive | inactive | inactive | inactive | inactive | inactive |  |  |  |  |  | 
O=c1[nH]c(=O)n(COCCO)cc1[N+](=O)[O-] | 0% | 0% | inactive | inactive | inactive | inactive | inactive | inactive | inactive | inactive | inactive |  |  |  |  |  | 
Nc1cn(COCCO)c(=O)[nH]c1=O | 0% | 0% | inactive | inactive | inactive | inactive | inactive | inactive | inactive | inactive | inactive |  |  |  |  |  | 
O=c1[nH]c(=O)n(COCCO)cc1F | 0% | 0% | inactive | inactive | inactive | inactive | inactive | inactive | inactive | inactive | inactive |  |  |  |  |  | 
O=c1ccn(COCCO)c(=O)[nH]1 | 0% | 0% | inactive | inactive | inactive | inactive | inactive | inactive | inactive | inactive | inactive |  |  |  |  |  | 
[N-]=[N+]=NC(CBr)c1cn(COCCO)c(=O)[nH]c1=O (configuration not stated) |  |  | inactive | inactive | inactive | inactive | inactive | inactive | inactive | inactive | inactive | 100% | 100% | 50% |  | 100% | Not toxic
